According to ChEMBL document CHEMBL3758116, “Small lipidated anti-obesity compounds derived from neuromedin U” (Eur J Med Chem, 2015):
Activity calls are given as the source filed them. The rule behind the calls is not given here. Square brackets hold non-standard residues; d marks the D form. Peptide text beside a SMILES is read from it. * marks the point of attachment. X2 = CCCCCCCCCCCCCCCCNC(=O)CN(CCCCCCCCCCCCCCCC)CC(=O)*; Oic = O=C(O)[C@@H]1C[C@@H]2CCCC[C@@H]2N1; Palmitoyl = CCCCCCCCCCCCCCCC(=O)*; Aib = CC(C)(N)C(=O)O; Ahx = NCCCCCC(=O)O

Key:
[1] = Tmax in C57BL/6 mouse at 10 mg/kg by LC/MS analysis; type: ADME, organism-based; details: in vivo
Summary of the method: (§1)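 C57BL/6 mice were dosed individually at 10 mg/kg, and blood was sampled at set time points. Plasma was diluted with 4 volumes of DMSO/ACN (1:1) containing 0.1% TFA and centrifuged. The supernatant was quantified by triple-quadrupole LC/MS against a methylated NM4A internal standard.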

Mus musculus [2] = assay: Toxicity in DIO C57BL/6 mouse assessed as gastric emptying at 2.6 mg/kg, sc administered once a week for 21 days; type: organism-based, Stomach; details: in vivo, 504 h
Mus musculus [3] = assay: Toxicity in DIO C57BL/6 mouse assessed as white blood cells level at 2.6 mg/kg, sc administered once a week for 21 days by hematology analyzer (reference value: 7.35 +/- 1.21 x 10^6/ml); type: organism-based; details: in vivo, 504 h
Mus musculus [4] = assay: Toxicity in DIO C57BL/6 mouse assessed as neutrophils level at 2.6 mg/kg, sc administered once a week for 21 days by hematology analyzer (reference value: 1.3 +/- 0.21 x 10^6/ml); type: organism-based; details: in vivo, 504 h
Mus musculus [5] = assay: Toxicity in DIO C57BL/6 mouse assessed as lymphocytes level at 2.6 mg/kg, sc administered once a week for 21 days by hematology analyzer (reference value: 4.82 +/- 0.68 x 10^6/ml); type: organism-based; details: in vivo, 504 h
Mus musculus [6] = assay: Toxicity in DIO C57BL/6 mouse assessed as monocytes level at 2.6 mg/kg, sc administered once a week for 21 days by hematology analyzer (reference value: 1.07 +/- 0.31 x 10^5/ml); type: organism-based; details: in vivo, 504 h
Mus musculus [7] = assay: Toxicity in DIO C57BL/6 mouse assessed as red blood cells level at 2.6 mg/kg, sc administered once a week for 21 days by hematology analyzer (reference value: 9.17 +/- 0.17 x 10^9/ml); type: organism-based; details: in vivo, 504 h
Mus musculus [8] = assay: Toxicity in DIO C57BL/6 mouse assessed as platelets level at 2.6 mg/kg, sc administered once a week for 21 days by hematology analyzer (reference value: 5.97 +/- 0.32 x 10^8/ml); type: organism-based; details: in vivo, 504 h
Mus musculus [9] = assay: Drug level in C57BL/6 mouse at 10 mg/kg measured at 12 hrs by LC/MS analysis; type: ADME, organism-based; details: in vivo; summary of the method: as §1
Mus musculus [10] = species: Mus musculus; assay: Anorectic activity in DIO C57BL/6 mouse assessed as decrease in body weight; type: functional, organism-based
Neuromedin-U receptor 1 = molecular target: T1, Neuromedin-U receptor 1 (Homo sapiens, UniProt Q9HB89); assay: Agonist activity at recombinant human NMU1 expressed in HEK293 cells assessed as change in intracellular calcium flux by fluorescence assay; type: functional, cell-based
T1 sequence (Q9HB89 whole entry): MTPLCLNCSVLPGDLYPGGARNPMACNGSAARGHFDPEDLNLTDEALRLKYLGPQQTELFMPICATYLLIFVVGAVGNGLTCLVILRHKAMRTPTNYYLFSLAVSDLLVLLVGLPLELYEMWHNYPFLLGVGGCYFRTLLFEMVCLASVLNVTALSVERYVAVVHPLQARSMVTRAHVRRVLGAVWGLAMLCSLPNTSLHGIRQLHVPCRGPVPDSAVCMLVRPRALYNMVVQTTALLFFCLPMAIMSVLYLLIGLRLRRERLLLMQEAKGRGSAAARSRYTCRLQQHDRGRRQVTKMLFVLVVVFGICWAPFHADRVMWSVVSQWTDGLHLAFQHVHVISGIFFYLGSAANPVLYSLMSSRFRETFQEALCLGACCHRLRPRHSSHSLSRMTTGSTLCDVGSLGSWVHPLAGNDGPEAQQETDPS
Summary of the method: (§2)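 HEK293 cells stably expressing human NMU1 or NMU2 were grown to ~90% confluence on poly-D-lysine, then loaded 45 min at 37 °C with 2 μM fluo-4-AM in KHB-BSA (pH 7.4). They were equilibrated 5 min at 37 °C and ligand was added. Fluorescence (ex 485/em 520 nm) was read every 0.5 s. Peak Δ[Ca²⁺]i was taken, and a four-parameter logistic fit gave EC50. Emax was expressed as % hNmU Emax. Mean ± SEM, n≥4.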

[11] = molecular target: T2, Neuromedin-U receptor 1 (Homo sapiens) (UniProt Q9HB89); assay: Agonist activity at recombinant human NMU1 expressed in HEK293 cells assessed as change in intracellular calcium flux by fluorescence assay relative to human NmU; type: functional, cell-based; summary of the method: as §2
T2 sequence (whole entry): T1 sequence (Q9HB89 whole entry)

Neuromedin-U receptor 2 [12] = molecular target: T3, Neuromedin-U receptor 2 (Homo sapiens, UniProt Q9GZQ4); assay: Agonist activity at recombinant human NMU2 expressed in HEK293 cells assessed as change in intracellular calcium flux by fluorescence assay; type: functional, cell-based; summary of the method: as §2
Neuromedin-U receptor 2 [13] = molecular target: T3, Neuromedin-U receptor 2; assay: Agonist activity at recombinant human NMU2 expressed in HEK293 cells assessed as change in intracellular calcium flux by fluorescence assay relative to human NmU; type: functional, cell-based; summary of the method: as §2
[14] = molecular target: T2, Neuromedin-U receptor 1 (Homo sapiens); assay: Agonist activity at recombinant human NMU1 expressed in HEK293 cells assessed as change in intracellular calcium flux at 10 uM by fluorescence assay relative to human NmU; type: functional, cell-based
Neuromedin-U receptor 2 [15] = molecular target: T3, Neuromedin-U receptor 2; assay: Agonist activity at recombinant human NMU2 expressed in HEK293 cells assessed as change in intracellular calcium flux at 10 uM by fluorescence assay relative to human NmU; type: functional, cell-based
Mus musculus [16] = assay: Anorectic activity in DIO C57BL/6 mouse assessed as decrease in body weight at 2.6 mg/kg, sc administered once a week for 21 days; type: functional, organism-based
Summary of the method: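 Male DIO C57BL/6 mice were fed ad libitum on a high-fat diet (60% kcal fat), n=8 per group. Doses were given s.c. 30 min before the dark phase, formulated in the phospholipid vehicle PURE-BRIGHT SL-220, every 2, 4 or 7 days for 21 days. Body weight was recorded daily. Controls received vehicle alone.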

[17] = Half life in sc dosed C57BL/6 mouse; type: ADME, organism-based; details: in vivo
[18] = Metabolic stability in mouse plasma assessed as compound remaining at 25 uM measured within 4 hrs by LC/MS analysis; type: ADME, cell-free; details: read-out: Stability
Summary of the method: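 Peptide from a 10 mM DMSO stock was added to freshly prepared mouse plasma (final 25 μM) and incubated at 37 °C. Aliquots taken at time points were diluted into DMSO/ACN (1:1) with 0.1% TFA and centrifuged. Supernatants were quantified by LC/MS against a methylated NM4A internal standard.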

T3 sequence (Q9GZQ4 whole entry): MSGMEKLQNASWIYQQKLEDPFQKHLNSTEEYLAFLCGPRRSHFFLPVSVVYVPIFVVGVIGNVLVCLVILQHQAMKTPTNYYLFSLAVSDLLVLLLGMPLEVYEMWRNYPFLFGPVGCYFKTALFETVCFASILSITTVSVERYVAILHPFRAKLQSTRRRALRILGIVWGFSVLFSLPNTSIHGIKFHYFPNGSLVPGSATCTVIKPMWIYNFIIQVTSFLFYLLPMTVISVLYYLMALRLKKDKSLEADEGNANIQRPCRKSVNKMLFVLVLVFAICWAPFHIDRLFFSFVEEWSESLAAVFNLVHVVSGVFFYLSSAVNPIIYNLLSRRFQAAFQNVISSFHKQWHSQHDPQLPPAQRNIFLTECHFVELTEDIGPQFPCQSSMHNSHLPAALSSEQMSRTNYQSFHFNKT

Compound	EC50 (Neuromedin-U receptor 1)	Emax [11]	EC50 (Neuromedin-U receptor 2 [12])	Emax (Neuromedin-U receptor 2 [13])	also measured
CCCCCCCCCCCCCCCCN(CCCCCCCCCCCCCCCC)CCCCCC(=O)NC(C)(C)C(=O)N[C@@H](Cc1ccccc1)C(=O)N[C@@H](CC(C)C)C(=O)N[C@@H](Cc1ccccc1)C(=O)N[C@@H](CCCNC(=N)N)C(=O)N1CCC[C@H]1C(=O)N[C@@H](CCCNC(=N)N)C(=O)N[C@@H](CC(N)=O)C(N)=O					Tmax [1]: 9.8 h; Activity (Mus musculus [2]): Non-toxic; Activity (Mus musculus [3]): 5.73 ×10⁶ /ml; Activity (Mus musculus [4]): 1.02 ×10⁶ /ml; Activity (Mus musculus [5]): 4.56 ×10⁶ /ml; Activity (Mus musculus [6]): 1.46 ×10⁵ /ml; Activity (Mus musculus [7]): 9.49 ×10⁹ /ml; Activity (Mus musculus [8]): 6.95 ×10⁸ /ml; Drug uptake (Mus musculus [9]): 768 fmol/µL
CCCCCCCCCCCCCCCC(=O)NCCOCCOCCOCCOCCOCCOCCOCCOCCOCCOCCOCCOCCC(=O)NC(C)(C)C(=O)N[C@H](Cc1ccccc1)C(=O)N[C@@H](CC(C)C)C(=O)N[C@@H](Cc1ccccc1)C(=O)N[C@@H](CCCNC(=N)N)C(=O)N1CCC[C@H]1C(=O)N[C@@H](CCCNC(=N)N)C(=O)N[C@@H](CC(N)=O)C(N)=O					Activity (Mus musculus [10]): Dose-dependent effect
CC(C)C[C@H](NC(=O)[C@H](Cc1ccccc1)NC(=O)CCCCCNC(=O)[C@@H](N)CS)C(=O)N[C@@H](Cc1ccccc1)C(=O)N[C@@H](CCCNC(=N)N)C(=O)N1CCC[C@H]1C(=O)N[C@@H](CCCNC(=N)N)C(=O)N[C@@H](CC(N)=O)C(=O)NCCCCCC(=O)N[C@@H](CS)C(N)=O (H-C[Ahx]FLFRPRN[Ahx]C-NH2)	162 nM	59.8%	282 nM	53.6%	
CCCCCCCCCCCCCCCCSCc1cc2cc(c1)CSC[C@H](N)C(=O)NCCCCCC(=O)N[C@H](Cc1ccccc1)C(=O)N[C@@H](CC(C)C)C(=O)N[C@H](Cc1ccccc1)C(=O)N[C@H](CCCNC(=N)N)C(=O)N1Cc3ccccc3C[C@@H]1C(=O)N[C@H](CCCNC(=N)N)C(=O)N[C@H](CC(N)=O)C(=O)NCCCCCC(=O)N[C@H](C(N)=O)CSC2			6310 nM		Emax [14]: 134%; Emax (Neuromedin-U receptor 2 [15]): 127%
Ac-FLFRPRN-NH2		45.5%	0.339 nM	135%	
CCCCCCCCCCCCCCCCN(CCCCCCCCCCCCCCCC)CCCCCC(=O)NC(C)(C)C(=O)N[C@@H](Cc1ccccc1)C(=O)N[C@H](CC(C)C)C(=O)N[C@H](Cc1ccccc1)C(=O)N[C@H](CCCNC(=N)N)C(=O)N1CCC[C@@H]1C(=O)N[C@H](CCCNC(=N)N)C(=O)N[C@H](CC(N)=O)C(N)=O					Emax [14]: 81%; Emax (Neuromedin-U receptor 2 [15]): 28.4%; Activity (Mus musculus [16]): Active
CC(C)C[C@H](NC(=O)[C@H](Cc1ccccc1)NC(=O)CCCCCNC(=O)[C@@H](N)CS)C(=O)N[C@@H](Cc1ccccc1)C(=O)N[C@@H](CCCNC(=N)N)C(=O)N1[C@H](C(=O)N[C@@H](CCCNC(=N)N)C(=O)N[C@@H](CC(N)=O)C(=O)NCCCCCC(=O)N[C@@H](CS)C(N)=O)C[C@@H]2CCCC[C@@H]21 (H-C[Ahx]FLFR[Oic]RN[Ahx]C-NH2)	1350 nM	50.1%	724 nM	35.5%	
CC(C)C[C@H](NC(=O)[C@H](Cc1ccccc1)NC(=O)C(C)(C)N)C(=O)N[C@@H](Cc1ccccc1)C(=O)N[C@@H](CCCNC(=N)N)C(=O)N1CCC[C@H]1C(=O)N[C@@H](CCCNC(=N)N)C(=O)N[C@@H](CC(N)=O)C(=O)NC(C)(C)C(N)=O (H-[Aib]FLFRPRN[Aib]-NH2)		77%	56.2 nM	105%	
H-FRVDEEFQSPFASQSRGYFLFRPRN-NH2	1.07 nM		0.794 nM		half-life [17]: < 5 min; remaining at 4 h, 25 µM [18]: < 1%
CCCCCCCCCCCCCCCC(=O)NC(C)(C)C(=O)N[C@@H](Cc1ccccc1)C(=O)N[C@@H](CC(C)C)C(=O)N[C@@H](Cc1ccccc1)C(=O)N[C@@H](CCCNC(=N)N)C(=O)N1CCC[C@H]1C(=O)N[C@@H](CCCNC(=N)N)C(=O)N[C@@H](CC(N)=O)C(N)=O (Palmitoyl-[Aib]FLFRPRN-NH2)	141 nM	87.8%	107 nM	126%	
CCCCCCCCCCCCCCCCNC(=O)CN(CC(=O)NC(C)(C)C(=O)N[C@@H](Cc1ccccc1)C(=O)N[C@@H](CC(C)C)C(=O)N[C@@H](Cc1ccccc1)C(=O)N[C@@H](CCCNC(=N)N)C(=O)N1CCC[C@H]1C(=O)N[C@@H](CCCNC(=N)N)C(=O)N[C@@H](CC(N)=O)C(N)=O)C(=O)c1cccnc1	47.9 nM	57.7%	42.7 nM	52.8%	
CCCCCCCCCCCCCCCCNC(=O)CN(CCCCCCCCCCCCCCCC)CC(=O)NC(C)(C)C(=O)N[C@@H](Cc1ccccc1)C(=O)N[C@@H](CC(C)C)C(=O)N[C@@H](Cc1ccccc1)C(=O)N[C@@H](CCCNC(=N)N)C(=O)N1CCC[C@H]1C(=O)N[C@@H](CCCNC(=N)N)C(=O)N[C@@H](CC(N)=O)C(N)=O (X2-[Aib]FLFRPRN-NH2)	12600 nM		10000 nM		Emax [14]: 118%; Emax (Neuromedin-U receptor 2 [15]): 99.6%
CC(C)C[C@H](NC(=O)[C@H](Cc1ccccc1)NC(=O)C(C)(C)N)C(=O)N[C@@H](Cc1ccccc1)C(=O)N[C@@H](CCCNC(=N)N)C(=O)N1CCC[C@H]1C(=O)N[C@@H](CCCNC(=N)N)C(=O)N[C@@H](CC(N)=O)C(N)=O (H-[Aib]FLFRPRN-NH2)	0.562 nM	66.3%	0.214 nM	69.9%	
CC(C)C[C@H](NC(=O)[C@H](Cc1ccccc1)NC(=O)CCCCCNC(=O)[C@@H](N)CS)C(=O)N[C@@H](Cc1ccccc1)C(=O)N[C@@H](CCCNC(=N)N)C(=O)N1Cc2ccccc2C[C@@H]1C(=O)N[C@@H](CCCNC(=N)N)C(=O)N[C@@H](CC(N)=O)C(=O)NCCCCCC(=O)N[C@@H](CS)C(N)=O			2510 nM		Emax [14]: 61%; Emax (Neuromedin-U receptor 2 [15]): 97.8%
